Results reported in ChEMBL document CHEMBL1154369, “Betulin-derived compounds as inhibitors of alphavirus replication” (J Nat Prod, 2009).
Calls of active or inactive are those of the source. The rule behind the calls is not given here.

Columns and labels:
[1] = Cytotoxicity against human HuH7 cells assessed as cell viability at 50 uM after 24 hrs
[2] = system: Semliki Forest virus; assay: Antiviral activity against SFV infected in BHK cells assessed as surviving virus fraction at 50 uM after 14 hrs by luciferase reporter gene assay; assay type: functional; parameters: scale not given here
[3] = system: Semliki Forest virus; assay: Antiviral activity against SFV infected in BHK cells after 14 hrs by luciferase reporter gene assay; assay type: functional, organism-based
How it was run: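 SFV-Rluc reporter virus from infectious cDNA clone; BHK-21 cells infected at low multiplicity (0.001 PFU/cell) and incubated 14 h, spanning over 2 infectious cycles. Serial dilutions of each derivative tested. Luciferase read-out as surviving virus fraction. IC50 from a sigmoidal dose-response fit; means ± SD, n = 6. 3′-Amino-3′-deoxyadenosine (20 µM) served as screen positive control.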

[4] = Cytotoxicity against human HuH7 cells assessed as cell viability at 500 uM after 24 hrs; assay type: cell-based, Huh-7; settings: read-out: Activity
How it was run: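 Huh-7 human hepatocellular carcinoma cells exposed 24 h to derivative at 500 µM in an extended cytotoxicity analysis. Viability measured as intracellular ATP content and reported as surviving fraction.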

[5] = system: Semliki Forest virus; assay: Antiviral activity against SFV infected in BHK cells assessed as surviving virus fraction at 20 uM after 14 hrs by luciferase reporter gene assay; assay type: functional
How it was run: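 BHK-21 cells were infected with the luciferase marker virus SFV-Rluc, made from an infectious cDNA clone, at a low multiplicity of 0.001 PFU/cell. Infection ran through more than 2 infectious cycles over a 14 h incubation, and the read-out was luciferase reporter activity. The surviving fraction was the percentage of viral replication remaining. The screen was automated and run in triplicate.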

[6] = system: Semliki Forest virus; assay: Antiviral activity against SFV infected in BHK cells assessed as surviving virus fraction at 200 uM after 14 hrs by luciferase reporter gene assay in presence of 50 ug/ml guanosine; assay type: functional, organism-based
[7] = system: Semliki Forest virus; assay: Antiviral activity against SFV infected in BHK cells assessed as decrease in surviving virus fraction at 200 uM treated during time of viral adsorption for 1 hr measured after 5 hrs by luciferase reporter gene assay; assay type: functional, organism-based
How it was run: (§1)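 Time-of-addition run with SFV-Rluc at high multiplicity (5 PFU/cell) in BHK-21 cultures, covering a single replication cycle. Compound present throughout (0-5 h), only during adsorption (0-1 h), at 1-5 h, or at 2-5 h. Surviving fraction is the remaining Renilla luciferase activity, read at 5 h per legend (4.5 h in text); means ± SD, n = 4.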

[8] = system: Semliki Forest virus; assay: Antiviral activity against SFV infected in BHK cells assessed as decrease in surviving virus fraction at 50 uM treated during time of viral adsorption for 1 hr measured after 5 hrs by luciferase reporter gene assay; assay type: functional, organism-based; how it was run: as §1
[9] = system: Semliki Forest virus; assay: Antiviral activity against SFV infected in BHK cells assessed as decrease in surviving virus fraction at 200 uM treated 1 hr after viral adsorption measured after 5 hrs by luciferase reporter gene assay; assay type: functional, organism-based; how it was run: as §1
[10] = system: Semliki Forest virus; assay: Antiviral activity against SFV infected in BHK cells assessed as decrease in surviving virus fraction at 50 uM treated 2 hr after viral adsorption measured after 5 hrs by luciferase reporter gene assay; assay type: functional, organism-based; how it was run: as §1
[11] = system: Semliki Forest virus; assay: Antiviral activity against SFV infected in BHK cells assessed as decrease in surviving virus fraction at 50 uM treated 1 hr after viral adsorption measured after 5 hrs by luciferase reporter gene assay; assay type: functional, organism-based; how it was run: as §1
[12] = system: Semliki Forest virus; assay: Antiviral activity against SFV infected in BHK cells assessed as surviving virus fraction at 50 uM after 14 hrs by luciferase reporter gene assay in presence of 50 ug/ml guanosine; assay type: functional, organism-based
[13] = system: Sindbis virus; assay: Antiviral activity against Sindbis virus infected in BHK cells assessed as inhibition of RNA synthesis after 14 hrs by [3H]uridine incorporation assay; assay type: functional, organism-based
How it was run: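 Sindbis virus from infectious cDNA clone grown in BHK-21 cells. Viral RNA synthesis rate measured by [3H]-uridine labeling. Serial compound dilutions from 16 pM to 50 µM. IC50 from nonlinear regression to sigmoidal dose-response curves; means ± SD, n = 4.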

[14] = system: Semliki Forest virus; assay: Antiviral activity against SFV infected in BHK cells assessed as decrease in surviving virus fraction at 200 uM treated 2 hr after viral adsorption measured after 5 hrs by luciferase reporter gene assay; assay type: functional, organism-based; how it was run: as §1

## CC(=O)OC[C@]12CC[C@]3(C(C)C)C1=C1[C@H](C[C@@H]4[C@@]5(C)CC[C@H](OC(C)=O)C(C)(C)[C@@H]5CC[C@@]4(C)[C@]1(C)CC2)n1c(=O)n(Cc2ccccc2)c(=O)n13
[1]
  viability at 24 h, 50 µM: 101%
[2]
  Activity: 1%
[3]; read-out: IC50
  IC50: 35.9 µM
[3]; read-out: pIC50 (converted)
  IC50: 36.3 µM
[4]
  viability at 24 h, 500 µM: > 80%

## C=C(C)[C@@H]1CC[C@]2(C(=O)O)CC[C@]3(C)[C@H](CC[C@@H]4[C@@]5(C)CCC(=O)C(C)(C)[C@@H]5CC[C@]43C)[C@@H]12 [BETUNOLIC ACID]
[1]
  viability at 24 h, 50 µM: 89%
[2]
  Activity: 13%
[3]; read-out: IC50
  IC50: 13.3 µM
[3]; read-out: pIC50 (converted)
  IC50: 13.2 µM
[4]
  viability at 24 h, 500 µM: > 80%

## CC(C)[C@@H]1CC[C@]2(C(=O)O)CC[C@]3(C)[C@H](CC[C@@H]4[C@@]5(C)CCC(=O)C(C)(C)[C@@H]5CC[C@]43C)[C@@H]12 [DIHYDROBETULONIC ACID]
[1]
  viability at 24 h, 50 µM: 102%
[2]
  Activity: 14%
[3]; read-out: IC50
  IC50: 30.6 µM
[3]; read-out: pIC50 (converted)
  IC50: 30.2 µM
[4]
  viability at 24 h, 500 µM: > 80%

## CCCCn1c(=O)n2n(c1=O)[C@]1(C(C)C)CC[C@]3(COC(C)=O)CC[C@]4(C)C(=C31)[C@@H]2C[C@@H]1[C@@]2(C)CC[C@H](OC(C)=O)C(C)(C)[C@@H]2CC[C@]14C
[1]
  viability at 24 h, 50 µM: 81%
[2]
  Activity: 19%
[3]; read-out: IC50
  IC50: 37.9 µM
[3]; read-out: pIC50 (converted)
  IC50: 38 µM
[4]
  viability at 24 h, 500 µM: > 80%

## Nc1ncnc2c1ncn2[C@@H]1O[C@H](CO)[C@@H](N)[C@H]1O
[5]
  Activity: 12%
[3]; read-out: IC50
  IC50: 18 µM

## C=C(C)[C@@H]1CC[C@]2(C=O)CC[C@]3(C)[C@H](CC[C@@H]4[C@@]5(C)CCC(=O)C(C)(C)[C@@H]5CC[C@]43C)[C@@H]12 [BETULONAL]
[1]
  viability at 24 h, 50 µM: 90%
[2]
  Activity: 8%
[3]; read-out: IC50
  IC50: 38.3 µM
[3]; read-out: pIC50 (converted)
  IC50: 38 µM
[4]
  viability at 24 h, 500 µM: 52%

## C=C(C)[C@@H]1CC[C@]2(COC(C)=O)CC[C@]3(C)[C@H](CC[C@@H]4[C@@]5(C)CC[C@H](O)C(C)(C)[C@@H]5CC[C@]43C)[C@@H]12
[1]
  viability at 24 h, 50 µM: 87%
[2]
  Activity: 3%
[3]; read-out: IC50
  IC50: 12.1 µM
[3]; read-out: pIC50 (converted)
  IC50: 12 µM
[4]
  viability at 24 h, 500 µM: > 80%

## NC(=O)c1ncn([C@@H]2O[C@H](CO)[C@@H](O)[C@H]2O)n1 [RIBAVIRIN]
[3]; read-out: IC50
  IC50: 95.1 µM
[3]; read-out: pIC50 (converted)
  IC50: 95.5 µM
[6]
  Activity: inactive

## C=C(C)[C@@H]1CC[C@]2(COC3CCCCO3)CC[C@]3(C)[C@H](CC[C@@H]4[C@@]5(C)CC[C@H](O)C(C)(C)[C@@H]5CC[C@]43C)[C@@H]12 (stereo not given in full)
[7]
  Activity: inactive
[8]
  Activity: inactive
[9]
  Activity: Active
[10]
  Activity: Active
[1]
  viability at 24 h, 50 µM: 92%
[2]
  Activity: 11%
[3]; read-out: IC50
  IC50: 17.2 µM
[3]; read-out: pIC50 (converted)
  IC50: 17.4 µM
[11]
  Activity: Active
[12]
  Activity: Active
[13]; read-out: IC50
  IC50: 1.9 µM
[13]; read-out: pIC50 (converted)
  IC50: 1.91 µM
[4]
  viability at 24 h, 500 µM: > 80%

## C=C(C)[C@@H]1CC[C@]2(CO)CC[C@]3(C)[C@H](CC[C@@H]4[C@@]5(C)CC[C@H](O)C(C)(C)[C@@H]5CC[C@]43C)[C@@H]12 [BETULIN]
[1]
  viability at 24 h, 50 µM: 83%
[2]
  Activity: 7%
[3]; read-out: IC50
  IC50: 45.5 µM
[3]; read-out: pIC50 (converted)
  IC50: 45.7 µM
[4]
  viability at 24 h, 500 µM: > 80%

## CC(=O)OC[C@]12CC[C@]3(C(C)C)C1=C1[C@H](C[C@@H]4[C@@]5(C)CC[C@H](OC(C)=O)C(C)(C)[C@@H]5CC[C@@]4(C)[C@]1(C)CC2)n1c(=O)n(-c2cccc([N+](=O)[O-])c2)c(=O)n13
[1]
  viability at 24 h, 50 µM: 108%
[2]
  Activity: 3%
[3]; read-out: IC50
  IC50: 22.9 µM
[3]; read-out: pIC50 (converted)
  IC50: 22.9 µM
[4]
  viability at 24 h, 500 µM: > 80%

## C=C(C)[C@@H]1CC[C@]2(COC(C)=O)CC[C@]3(C)[C@H](CC[C@@H]4[C@@]5(C)CCC(=O)C(C)(C)[C@@H]5CC[C@]43C)[C@@H]12
[1]
  viability at 24 h, 50 µM: 83%
[2]
  Activity: 11%
[3]; read-out: IC50
  IC50: 48.5 µM
[3]; read-out: pIC50 (converted)
  IC50: 47.9 µM
[4]
  viability at 24 h, 500 µM: > 80%

## C=C(C)[C@@H]1CC[C@]2(C(=O)O)CC[C@]3(C)[C@H](CC[C@@H]4[C@@]5(C)CC[C@H](O)C(C)(C)[C@@H]5CC[C@]43C)[C@@H]12 [BETULINIC ACID]
[7]
  Activity: inactive
[8]
  Activity: inactive
[9]
  Activity: Active
[10]
  Activity: Active
[1]
  viability at 24 h, 50 µM: 123%
[2]
  Activity: 18%
[14]
  Activity: Active
[3]; read-out: IC50
  IC50: 14.6 µM
[3]; read-out: pIC50 (converted)
  IC50: 14.5 µM
[11]
  Activity: Active
[12]
  Activity: Active
[13]; read-out: IC50
  IC50: 0.5 µM
[13]; read-out: pIC50 (converted)
  IC50: 0.457 µM
[4]
  viability at 24 h, 500 µM: > 80%

## CC(=O)OC[C@]12CC[C@]3(C(C)C)C1=C1[C@H](C[C@@H]4[C@@]5(C)CC[C@H](OC(C)=O)C(C)(C)[C@@H]5CC[C@@]4(C)[C@]1(C)CC2)n1c(=O)n(-c2cccc(Cl)c2)c(=O)n13
[1]
  viability at 24 h, 50 µM: 95%
[2]
  Activity: 1%
[3]; read-out: IC50
  IC50: 22.1 µM
[3]; read-out: pIC50 (converted)
  IC50: 22.4 µM
[4]
  viability at 24 h, 500 µM: > 80%

## C=C(C)[C@@H]1CC[C@]2(CO)CC[C@]3(C)[C@H](CC[C@@H]4[C@@]5(C)CC[C@H](OC(C)=O)C(C)(C)[C@@H]5CC[C@]43C)[C@@H]12
[1]
  viability at 24 h, 50 µM: 86%
[2]
  Activity: 3%
[3]; read-out: IC50
  IC50: 24.2 µM
[3]; read-out: pIC50 (converted)
  IC50: 24 µM
[4]
  viability at 24 h, 500 µM: > 80%

## CC(=O)OC[C@]12CC[C@]3(C(C)C)C1=C1[C@H](C[C@@H]4[C@@]5(C)CC[C@H](OC(C)=O)C(C)(C)[C@@H]5CC[C@@]4(C)[C@]1(C)CC2)n1c(=O)n(-c2ccccc2)c(=O)n13
[7]
  Activity: inactive
[8]
  Activity: inactive
[9]
  Activity: Active
[10]
  Activity: Active
[1]
  viability at 24 h, 50 µM: 87%
[2]
  Activity: 13%
[3]; read-out: IC50
  IC50: 19.7 µM
[3]; read-out: pIC50 (converted)
  IC50: 19.5 µM
[11]
  Activity: Active
[12]
  Activity: Active
[13]; read-out: IC50
  IC50: 6.1 µM
[13]; read-out: pIC50 (converted)
  IC50: 6.17 µM
[4]
  viability at 24 h, 500 µM: > 80%

## CC(=O)OC[C@]12CCC(C(C)C)=C1[C@H]1CC[C@@H]3[C@@]4(C)CC[C@H](OC(C)=O)C(C)(C)[C@@H]4CC[C@@]3(C)[C@]1(C)CC2
[1]
  viability at 24 h, 50 µM: 87%
[2]
  Activity: 15%
[3]; read-out: IC50
  IC50: 43.2 µM
[3]; read-out: pIC50 (converted)
  IC50: 42.7 µM
[4]
  viability at 24 h, 500 µM: > 80%
